Test results: ChEMBL document CHEMBL2086358, “Discovery of structurally-diverse inhibitor scaffolds by high-throughput screening of a fragment library with dimethylarginine dimethylaminohydrolase” (Bioorg Med Chem, 2012)
pIC50, pKi: −log10 of the molar value. Active and inactive are the calls of the source. No cut-off for these calls is given here.

What was measured:
[1] = biological target: T1, N(G),N(G)-dimethylarginine dimethylaminohydrolase 1 (Homo sapiens, UniProt O94760); experiment: Inhibition of human recombinant His6-tagged DDAH1 expressed in Escherichia coli BL21(DE3) using Nomega,Nomega-dimethyl-L-arginine as substrate after 80 mins by colorimetric ureido derivitization assay
T1 sequence (O94760 whole entry): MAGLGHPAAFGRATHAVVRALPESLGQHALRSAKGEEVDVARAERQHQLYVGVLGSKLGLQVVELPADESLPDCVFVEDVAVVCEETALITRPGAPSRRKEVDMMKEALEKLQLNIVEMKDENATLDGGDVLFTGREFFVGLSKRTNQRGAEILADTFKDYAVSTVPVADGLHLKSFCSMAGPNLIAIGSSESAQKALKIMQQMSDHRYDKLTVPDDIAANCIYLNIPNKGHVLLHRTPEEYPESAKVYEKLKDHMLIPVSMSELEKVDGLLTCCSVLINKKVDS

[2] = biological target: T1, N(G),N(G)-dimethylarginine dimethylaminohydrolase 1; experiment: Inhibition of human recombinant His6-tagged DDAH1 expressed in Escherichia coli BL21(DE3) using Nomega,Nomega-dimethyl-L-arginine as substrate at 400 uM incubated for 10 to 20 mins prior to substrate addition measured after 1 to 2 hrs by colorimetric ureido derivitization assay in presence of 2 mM reduced glutathione
How it was run: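 Compound (400 μM) preincubated 10–20 min at room temperature with human DDAH-1 (1 μM) and reduced glutathione (2 mM) in Reaction Buffer, pH 7.3. ADMA (300 μM) then added; 1–2 h at room temperature, HCl quench (1 M final), colorimetric ureido derivatization. Inhibition compared against assays without glutathione.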

[3] = biological target: T1, N(G),N(G)-dimethylarginine dimethylaminohydrolase 1; experiment: Reversible inhibition of human recombinant His6-tagged DDAH1 expressed in Escherichia coli BL21(DE3) using 1 mM Nomega,Nomega-dimethyl-L-arginine as substrate incubated up to 120 mins prior to substrate addition measured after 120 mins by colorimetric ureido derivitization assay
How it was run: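 Human DDAH-1 (30 μM) incubated at room temperature with compound (0–2 mM) in Na2HPO4 100 mM, NaCl 100 mM, EDTA 2 mM, Tween-20 0.02%, pH 7.25, with or without reduced glutathione (2 mM). After 0–120 min, diluted 40-fold into ADMA (1 mM) in the same buffer. Incubated a further 120 min, quenched with HCl (300 mM final), and L-citrulline read colorimetrically.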

[4] = biological target: T1, N(G),N(G)-dimethylarginine dimethylaminohydrolase 1; experiment: Competitive inhibition of human recombinant His6-tagged DDAH1 expressed in Escherichia coli BL21(DE3) using Nomega,Nomega-dimethyl-L-arginine as substrate after 80 mins by double-reciprocal plot analysis
[5] = biological target: T1, N(G),N(G)-dimethylarginine dimethylaminohydrolase 1; experiment: Inhibition of human recombinant His6-tagged DDAH1 expressed in Escherichia coli BL21(DE3) using Nomega,Nomega-dimethyl-L-arginine as substrate at 400 uM after 1 to 2 hrs by colorimetric ureido derivitization assay
How it was run: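 Rapid-onset secondary assay. Compound (400 μM) mixed with ADMA (300 μM, 2.5-fold over KM) in Reaction Buffer (Na2HPO4 172 mM, KCl 172 mM, Tween-20 0.02%, EDTA 2 mM, pH 7.3). Started with human DDAH-1 (1 μM final), run 1–2 h, quenched with HCl (1 M final). Ureido product read colorimetrically; ≥20% inhibition counted as a hit.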

Pseudomonas aeruginosa [6] = experiment: Inhibition of Pseudomonas aeruginosa His6-tagged DDAH expressed in Escherichia coli BL21(DE3) using S-methyl-Lthiocitrulline as substrate at 100 uM measured every 20 secs for 10 mins
[7] = biological target: T1, N(G),N(G)-dimethylarginine dimethylaminohydrolase 1; experiment: Inhibition of human recombinant His6-tagged DDAH1 expressed in Escherichia coli BL21(DE3) using Nomega,Nomega-dimethyl-L-arginine as substrate at 400 uM by colorimetric ureido derivitization assay; conditions: TDE = time-dependent effect
Pseudomonas aeruginosa [8] = experiment: Ratio of Kinact to KI for Pseudomonas aeruginosa His6-tagged DDAH expressed in Escherichia coli BL21(DE3) using S-methyl-Lthiocitrulline as substrate up to 1 mM measured every 20 secs for 10 mins by fluorescence spectrophotometry
[9] = biological target: T1, N(G),N(G)-dimethylarginine dimethylaminohydrolase 1; experiment: Inhibition of human recombinant His6-tagged DDAH1 expressed in Escherichia coli BL21(DE3) using S-methyl-L-thiocitrulline as substrate at 100 uM by CPM-based fluorescence spectrophotometry
How it was run: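 Primary HTS run in duplicate. Compound at 100 μM with human DDAH-1 (20 nM), S-methyl-L-thiocitrulline (0.4 μM) and CPM (3.5 μM) in K2HPO4 172 mM, KCl 172 mM, EDTA 2 mM, Tween-20 0.02%, DMSO 1%, pH 7.3. Enzyme–compound preincubation 10 min.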

Pseudomonas aeruginosa [10] = experiment: Inhibition of Pseudomonas aeruginosa His6-tagged DDAH expressed in Escherichia coli BL21(DE3) using S-methyl-Lthiocitrulline as substrate up to 1 mM measured every 20 secs for 10 mins by fluorescence spectrophotometry

Row | SMILES | pIC50 [1] | inhibition [2] [%] | inhibition [3] | pKi [4] | inhibition [5] [%] | inhibition (Pseudomonas aeruginosa [6]) [%] | inhibition [7] | Ratio (Pseudomonas aeruginosa [8]) [M⁻¹ s⁻¹] | inhibition [9] [%] | inhibition (Pseudomonas aeruginosa [10])
1 | NCCSc1nc2ccccc2o1 | 2.57 | 23 | Active | 2.77 | 21 |  |  |  |  | 
2 | OCc1cc(Cl)ccn1 |  | 46 |  |  | 56 | 50 | tde | 0.65 | 17 | 
3 | CCc1nc2ccccc2[nH]1 | 2.85 | 25 | Active | 3.10 | 36 | 1 |  |  | 4 | inactive
4 | Cc1cc(Br)ccn1 |  | 95 |  |  | 74 | 89 | tde | 4.8 | 55 | 
